Test results from ChEMBL document CHEMBL1144181, “Achiral oligoamines as versatile tool for the development of aspartic protease inhibitors” (Bioorg Med Chem, 2008).

Experiments:
[1] = molecular target: Protease (Human immunodeficiency virus 1, UniProt Q9YQ12); assay: Inhibition of recombinant HIV1 protease expressed in Escherichia coli by fluorescence technique
[2] = Inhibition of Plasmodium recombinant plasmepsin-2 expressed in Escherichia coli by fluorescence technique
Method in brief: (§1)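 The recombinant enzyme was expressed in E. coli and purified. It was assayed at room temperature in 100 mM NaAc, pH 4.5, with 1 mg/mL BSA and 4% final DMSO. The substrate was Abz-Thr-Ile-Nle-(p-NO2-Phe)-Gln-Arg-NH2, read by fluorescence increase (ex 337, em 410 nm). IC50 came from nonlinear regression of vi/v0 versus inhibitor concentration, and Ki = IC50/[1+(S/Km)].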

[3] = Inhibition of Plasmodium recombinant plasmepsin-4 expressed in Escherichia coli by fluorescence technique; method in brief: as §1
[4] = molecular target: T1, Renin (Homo sapiens, UniProt P00797); assay: Inhibition of recombinant renin by fluorescence technique
T1 sequence (P00797 whole entry): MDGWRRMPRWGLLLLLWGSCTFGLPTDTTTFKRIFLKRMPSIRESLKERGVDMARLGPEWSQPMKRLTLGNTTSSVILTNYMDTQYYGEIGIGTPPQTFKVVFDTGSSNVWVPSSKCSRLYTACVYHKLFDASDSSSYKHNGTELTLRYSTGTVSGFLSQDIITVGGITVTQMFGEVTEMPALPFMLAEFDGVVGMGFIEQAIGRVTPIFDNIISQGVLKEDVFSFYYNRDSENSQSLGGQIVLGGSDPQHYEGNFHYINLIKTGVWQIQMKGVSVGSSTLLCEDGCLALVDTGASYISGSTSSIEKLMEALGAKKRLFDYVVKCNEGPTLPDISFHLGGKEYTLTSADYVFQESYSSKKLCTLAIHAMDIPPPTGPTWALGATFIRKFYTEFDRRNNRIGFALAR

[5] = molecular target: Beta-secretase 1 (Homo sapiens, UniProt P56817); assay: Inhibition of recombinant beta secretase 1 by fluorescence technique
[6] = Inhibition of pig pepsin by fluorescence technique; design: species or system Sus scrofa

Sequence of Beta-secretase 1 (P56817 whole entry): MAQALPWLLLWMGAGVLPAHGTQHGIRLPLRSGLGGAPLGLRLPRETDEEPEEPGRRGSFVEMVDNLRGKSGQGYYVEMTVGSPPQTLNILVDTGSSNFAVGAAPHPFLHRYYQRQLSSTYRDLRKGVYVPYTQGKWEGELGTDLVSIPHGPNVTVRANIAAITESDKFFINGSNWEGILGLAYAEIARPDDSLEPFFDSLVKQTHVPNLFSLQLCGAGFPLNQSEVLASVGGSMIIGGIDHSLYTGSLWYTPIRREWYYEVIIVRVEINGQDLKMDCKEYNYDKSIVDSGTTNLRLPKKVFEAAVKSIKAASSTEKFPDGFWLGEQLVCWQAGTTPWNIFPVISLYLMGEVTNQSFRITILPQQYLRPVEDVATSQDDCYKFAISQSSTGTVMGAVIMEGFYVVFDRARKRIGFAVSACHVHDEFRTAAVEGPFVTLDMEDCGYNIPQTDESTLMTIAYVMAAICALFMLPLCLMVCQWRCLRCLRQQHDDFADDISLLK
Sequence of Protease (Q9YQ12 whole entry): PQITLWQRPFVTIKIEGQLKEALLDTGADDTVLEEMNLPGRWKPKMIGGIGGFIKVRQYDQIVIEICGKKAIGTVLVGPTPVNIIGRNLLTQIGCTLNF

Row | Structure (SMILES) | Ki [1] | Ki [2] | Ki [3] | IC50 [4] | IC50 [5] | Ki [6] | IC50 [1] | Ki [4] | IC50 [6] | Ki [5]
1 | CC(C)CN(C[C@@H](O)[C@H](Cc1ccccc1)NC(=O)O[C@H]1CCOC1)S(=O)(=O)c1ccc(N)cc1 | 0.9 µM |  |  |  |  |  |  |  |  | 
2 | O=S(=O)(c1ccccc1)N(CCNCCN(Cc1ccccc1)S(=O)(=O)c1ccccc1)Cc1ccccc1 | 3.8 µM | 7 µM | 36 µM | > 250 µM | > 250 µM | 5.7 µM |  |  |  | 
3 | O=C(Cc1ccccc1)N(CCCNCCCN(Cc1ccccc1)C(=O)Cc1ccccc1)Cc1ccccc1 |  | 120 µM | 170 µM |  | > 250 µM |  | > 250 µM | 16 µM | > 250 µM | 
4 | O=S(=O)(c1ccccc1)N(CCCNCCCN(Cc1ccccc1)S(=O)(=O)c1ccccc1)Cc1ccccc1 |  | 21 µM | 42 µM | > 250 µM |  |  | > 250 µM |  | > 250 µM | 150 µM
5 | O=C(Cc1ccccc1)N(CCCNCCN(Cc1ccccc1)C(=O)Cc1ccccc1)Cc1ccccc1 |  | 63 µM | 56 µM | > 250 µM | > 250 µM |  | > 250 µM |  | > 250 µM | 
6 | O=C(Cc1ccccc1)N(CCNCCN(Cc1ccccc1)C(=O)Cc1ccccc1)Cc1ccccc1 |  | 91 µM | 98 µM |  | > 250 µM |  | > 250 µM | 5.7 µM | > 250 µM | 
7 | CC(C)CN(CCNCCN(CC(C)C)S(=O)(=O)c1ccc(N)cc1)S(=O)(=O)c1ccc(N)cc1 |  | 6.8 µM | 56 µM | > 250 µM | > 250 µM | 4.8 µM |  |  |  | 
8 | Nc1ccc(S(=O)(=O)N(CCCNCCN(Cc2ccccc2)S(=O)(=O)c2ccc(N)cc2)Cc2ccccc2)cc1 |  | 22 µM | 7.5 µM | > 250 µM | > 250 µM |  | > 250 µM |  | > 250 µM | 
9 | Nc1ccc(S(=O)(=O)N(CCCNCCCN(Cc2ccccc2)S(=O)(=O)c2ccc(N)cc2)Cc2ccccc2)cc1 |  | 2.8 µM | 20 µM | > 250 µM |  | 4 µM | > 250 µM |  |  | 64 µM
10 | Nc1ccc(S(=O)(=O)N(CCNCCN(Cc2ccccc2)S(=O)(=O)c2ccc(N)cc2)Cc2ccccc2)cc1 |  | 4.2 µM | 7.5 µM | > 250 µM | > 250 µM | 3.9 µM |  |  |  | 
11 | O=S(=O)(c1ccccc1)N(CCCNCCN(Cc1ccccc1)S(=O)(=O)c1ccccc1)Cc1ccccc1 | 14 µM | 18 µM | 17 µM | > 250 µM | > 250 µM | 15 µM |  |  |  | 
12 | CC(C)CN(CCNCCN(CC(C)C)S(=O)(=O)c1ccccc1)S(=O)(=O)c1ccccc1 | 10 µM | 23 µM | 87 µM | > 250 µM | > 250 µM | 4.5 µM |  |  |  | 
